Data on one compound can be found in ChEMBL document CHEMBL4425104, “Structure-Based Design of Potent Nicotinamide Phosphoribosyltransferase Inhibitors with Promising in Vitro and in Vivo Antitumor Activities” (J Med Chem, 2016).

Data set [1] concerns the target T1, Nicotinamide phosphoribosyltransferase (Homo sapiens, UniProt P43490). In words: Inhibition of recombinant NAMPT (unknown origin) using nicotinamide as substrate measured every 5 mins for 30 mins in presence of recombinant NMNAT1.
A further data set deals with HeLa. In words: Cytotoxicity against human HeLa cells assessed as cell growth inhibition after 72 hrs by CCK-8 assay. In kind it is functional. The gist of the method: (§1)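 HeLa, MCF7, H1975, U937 and MDA-MB-231 kept in RPMI or DMEM with 10% FBS and 1% pen/strep at 37 °C, 5% CO2. Seeded at 400-800 cells/well in 384-well format, exposed to a concentration series or solvent control for 72 h. CCK-8 added, absorbance read at 450 nm, IC50 fitted from dose-response curves.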

The next data set concerns MCF7. In words: Cytotoxicity against human MCF7 cells assessed as cell growth inhibition after 72 hrs by CCK-8 assay. The following applies: MCF7, 72 h. Type of data set: functional. The gist of the method: as §1
(In general: Formazan colour is commonly taken as a measure of viable cells.)

In a further data set the test system is NCI-H1975. In words: Cytotoxicity against human NCI-H1975 cells assessed as cell growth inhibition after 72 hrs by CCK-8 assay. Type of data set: functional. Particulars: NCI-H1975, 72 h. In outline:
as §1

Another data set concerns U-937. In words: Cytotoxicity against human U937 cells assessed as cell growth inhibition after 72 hrs by CCK-8 assay. In kind it is functional. The following applies: U-937, 72 h. In outline:
as §1

The test system of data set [2] is MDA-MB-231. In words: Cytotoxicity against human MDA-MB-231 cells assessed as cell growth inhibition after 72 hrs by CCK-8 assay. In kind it is functional. Particulars: MDA-MB-231, 72 h. The gist of the method:
as §1

The target of data set [3] is T1, Nicotinamide phosphoribosyltransferase. In words: Inhibition of NAMPT in human MCF7 cells assessed as decrease in NAD production after 24 hrs by NAD/NADH Glo assay. Type of data set: cell-based. In outline: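 MCF-7 cells serum-starved over 12 h, then treated with compound or vehicle for 24 h. Washed in ice-cold PBS, lysed in 1% DTAB in 0.2 N NaOH diluted 1:1 with PBS, frozen at -80 °C.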

Data set [4] can be described thus: Cmax in Sprague-Dawley rat at 5 mg/kg, iv measured up to 24 hrs by LC-MS analysis. In kind it is ADME, organism-based. Particulars: in vivo. Further details: dose 5 mg/kg, route intravenous.
The nature of data set [5]: Cmax in Sprague-Dawley rat at 25 mg/kg, po measured up to 24 hrs by LC-MS analysis. Particulars: in vivo. Further details: dose 25 mg/kg, route oral. Type of data set: ADME, organism-based.
Data set [6] is described as follows: Tmax in Sprague-Dawley rat at 5 mg/kg, iv by LC-MS analysis. In kind it is ADME, organism-based. Particulars: in vivo.
A short description of data set [7]: Tmax in Sprague-Dawley rat at 25 mg/kg, po by LC-MS analysis. In kind it is ADME, organism-based. Particulars: in vivo.
Data set [8] can be described thus: AUC (0 to infinity) in Sprague-Dawley rat at 5 mg/kg, iv measured up to 24 hrs by LC-MS analysis. Type of data set: ADME, organism-based. Further details: dose 5 mg/kg, time infinity, route intravenous. Particulars: in vivo.
Data set [9] is described as follows: AUC (0 to infinity) in Sprague-Dawley rat at 25 mg/kg, po measured up to 24 hrs by LC-MS analysis. Type of data set: ADME, organism-based. The following applies: in vivo. Further details: dose 25 mg/kg, route oral, time infinity.
Data set [10] in a line: Half life in Sprague-Dawley rat at 5 mg/kg, iv by LC-MS analysis. Type of data set: ADME, organism-based. Particulars: in vivo.
Data set [11] is described as follows: Half life in Sprague-Dawley rat at 25 mg/kg, po by LC-MS analysis. In kind it is ADME, organism-based. Particulars: in vivo.
Data set [12] can be described thus: Plasma clearance in Sprague-Dawley rat at 5 mg/kg, iv measured up to 24 hrs by LC-MS analysis. In kind it is ADME, organism-based.
A short description of data set [13]: Plasma clearance in Sprague-Dawley rat at 25 mg/kg, po measured up to 24 hrs by LC-MS analysis. In kind it is ADME, organism-based.
Data set [14] is described as follows: Oral bioavailability in Sprague-Dawley rat at 25 mg/kg measured up to 24 hrs by LC-MS analysis. Type of data set: ADME, organism-based. Particulars: in vivo.
The subject of data set [15] is MDA-MB-231. In words: Antitumor activity against human MDA-MB-231 cells xenografted in nude SCID mouse assessed as tumor growth inhibition at 15 mg/kg, iv qd administered 4 days per week for 4 weeks. Type of data set: functional. Particulars: MDA-MB-231, iv, read-out: TGI. In outline: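 Female SCID nude mice, 6 weeks old, given 1 × 10^6 MDA-MB-231 cells into the lower left mammary fat pad. At 100–300 mm3 tumours, randomised to groups of n = 5 and dosed i.v. at 15 mg/kg or vehicle 4 days a week. Volume = L × W²/2; TGI = [1 − (T − T0)/(C − C0)] × 100 from mean volumes; body weight followed.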
On the technique in general: In xenograft studies the graft and the host belong to different species.

Data set [16] can be described thus: Toxicity in nude SCID mouse assessed as mortality at 15 mg/kg, iv qd administered 4 days per week for 4 weeks. In kind it is organism-based. Particulars: in vivo. In outline: (§2)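 Female SCID nude mice (6 weeks) bearing MDA-MB-231 orthotopic tumours (1 × 10^6 cells in lower left mammary fat pad). Randomised at tumour volume 100–300 mm3 into vehicle or treatment groups (n = 5). Dosing 15 mg/kg i.v., 4 days a week. Vehicle elsewhere given as 2% DMSO, 4% EtOH, 4% castor oil, 90% water. Body weight and mortality recorded during treatment.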

A short description of data set [17]: Toxicity in nude SCID mouse assessed as body weight loss at 15 mg/kg, iv qd administered 4 days per week for 4 weeks. In kind it is organism-based. The following applies: in vivo. The gist of the method: as §2
The nature of data set [18]: Ratio of Cmax in Sprague-Dawley rat to IC50 for NAMPT in human MCF7 cells. In kind it is ADME, cell-based.

T1 sequence (P43490 whole entry): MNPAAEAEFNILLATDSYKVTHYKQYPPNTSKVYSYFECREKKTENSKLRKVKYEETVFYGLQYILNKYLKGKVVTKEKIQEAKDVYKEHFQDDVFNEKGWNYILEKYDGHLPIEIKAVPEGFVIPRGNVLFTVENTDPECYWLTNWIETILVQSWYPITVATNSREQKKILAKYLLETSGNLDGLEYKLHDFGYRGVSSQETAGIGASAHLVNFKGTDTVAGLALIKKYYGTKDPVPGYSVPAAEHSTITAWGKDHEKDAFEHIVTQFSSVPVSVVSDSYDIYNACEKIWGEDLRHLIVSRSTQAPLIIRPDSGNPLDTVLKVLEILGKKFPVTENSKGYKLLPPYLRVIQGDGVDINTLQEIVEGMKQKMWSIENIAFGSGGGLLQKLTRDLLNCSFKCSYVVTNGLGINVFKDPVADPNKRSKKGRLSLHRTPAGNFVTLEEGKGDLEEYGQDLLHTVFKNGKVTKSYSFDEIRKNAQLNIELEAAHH

In the case of `CC(C)N(CCc1c[nH]c2ccccc12)Cc1ccc(NCCCCCNC(=O)/C=C/c2cccnc2)cc1`, the IC50 (usually the midpoint of a concentration-inhibition curve) came to 25.3 nM in data set [1] and 0.155 nM in data set [3]. Moreover, the GI50 – broadly, the concentration that inhibits growth by half – amounted to 0.5 nM with HeLa; 0.13 nM in the data set with MCF7; 1.61 nM with NCI-H1975; 0.25 nM in the data set on U-937; 0.15 nM in the data set with MDA-MB-231 [2]. The Cmax (usually the maximum level reached in the sampled fluid or tissue) in data set [4] was found to be 3790 ng/mL; in data set [5] it was 108 ng/mL. For the same compound, the Tmax – broadly, the time at which the peak concentration occurs – in [6] worked out at 1.98 min; in data set [7], 2 h. For the same compound, the AUC(0-inf) (as a rule, total exposure, with the tail of the curve extrapolated) in data set [8] was determined as 1710 ng·h/mL; in data set [9] it was 374 ng·h/mL. The figures for the half-life in [10] and in data set [11] were 1.55 h and 2.37 h, respectively. The clearance (commonly the rate of elimination divided by the concentration) in [12] is 49 mL/min/kg. Moreover, in [13], the CL/F (as a rule, clearance divided by bioavailability, as obtained after extravascular dosing) was 1140 mL/min/kg. Moreover, the bioavailability (usually dose-corrected exposure relative to a reference, in per cent) in data set [14] stood at 4.4%. For the same compound, the inhibition in vivo at 15 mg/kg in the data set with MDA-MB-231 [15] was determined as 73.8%. Also, the Activity result in data set [16] and in [17] was “Non-Toxic” throughout. Moreover, the Ratio in data set [18] amounted to 500.
